Several values for one entry are separate records, joined by “and”; a condition that tells them apart may be missing. Equal values may be shown once.
What was measured:
HEK-293T = assay: Multiplex assay against HEK293T; format: toxicity, cell-based; settings: human, number of replicates 2
Procedure, shortened: (§1)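 Compound was added to live cells that had been stained at seeding with Hoechst33342, BioTracker Green Microtubule Cytoskeleton Dye, MitoTracker Red and Annexin V Alexa Fluor 680, and imaging followed on a CQ1 microscope at 37°C and 5% CO2. CellPathfinder machine-learning gating divided cells into Hoechst high-intensity objects or normal cells, normal cells into healthy, pyknosed or fragmented nuclei, and pyknosed cells into mitotic or apoptotic. Tubulin, mitochondrial-mass and membrane-permeability phenotypes are per cents of healthy-nucleus cells.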

Fibroblast = assay: Multiplex assay against human fibroblast; format: toxicity, cell-based; settings: number of replicates 2; procedure, shortened: as §1
[1] = 24 h, 10 µM, compound concentration 10 uM
[2] = 48 h, 1 µM, compound concentration 1 uM
[3] = 48 h, 10 µM, compound concentration 10 uM
[4] = 12 h, 1 µM, compound concentration 1 uM
[5] = 12 h, 10 µM, compound concentration 10 uM
[6] = 24 h, 1 µM, compound concentration 1 uM

Structure (SMILES): COc1cc(Br)c(S(=O)(=O)Nc2ccc(C(F)(F)F)c(O[C@@H]3CCN(C)C3)c2)cc1OC
- Population Mitochondria Different-Phenotype (%) (HEK-293T; [1]): 10% and 6%
- Population Mitotic Cells (%) (HEK-293T; [1]): 40% and 56%
- Population Normal (%) (HEK-293T; [1]): 90% and 91%
- Population Pyknosed Nuclei (%) (HEK-293T; [1]): 12% and 9%
- Population Tubulin-Different-Phenotype (%) (HEK-293T; [1]): 51% and 30%
- Total Cell Count (HEK-293T; [1]): 764 and 718
- Population Apoptotic (%) (HEK-293T; [2]): 14% and 8%
- Population Fragmented Nuclei (%) (HEK-293T; [2]): 15% and 9%
- Population Healthy Nuclei (%) (HEK-293T; [2]): 82% and 87%
- Population Hoechst High Intensity Objects (%) (HEK-293T; [2]): 9%
- Population Membrane Permeable-Phenotype (%) (HEK-293T; [2]): 4% and 3%
- Population Mitochondria Different-Phenotype (%) (HEK-293T; [2]): 0%
- Population Mitotic Cells (%) (HEK-293T; [2]): 85% and 91%
- Population Normal (%) (HEK-293T; [2]): 90%
- Population Pyknosed Nuclei (%) (HEK-293T; [2]): 2%
- Population Tubulin-Different-Phenotype (%) (HEK-293T; [2]): 13% and 11%
- Total Cell Count (HEK-293T; [2]): 3360 and 2392
- Population Apoptotic (%) (HEK-293T; [3]): 25% and 20%
- Population Fragmented Nuclei (%) (HEK-293T; [3]): 13%
- Population Healthy Nuclei (%) (HEK-293T; [3]): 82% and 84%
- Population Hoechst High Intensity Objects (%) (HEK-293T; [3]): 9%
- Population Membrane Permeable-Phenotype (%) (HEK-293T; [3]): 5% and 6%
- Population Mitochondria Different-Phenotype (%) (HEK-293T; [3]): 0%
- Population Mitotic Cells (%) (HEK-293T; [3]): 75% and 80%
- Population Normal (%) (HEK-293T; [3]): 90%
- Population Pyknosed Nuclei (%) (HEK-293T; [3]): 4% and 2%
- Population Tubulin-Different-Phenotype (%) (HEK-293T; [3]): 24% and 13%
- Total Cell Count (HEK-293T; [3]): 1611 and 1583
- Population Apoptotic (%) (Fibroblast; [4]): 54% and 48%
- Population Fragmented Nuclei (%) (Fibroblast; [4]): 13% and 15%
- Population Healthy Nuclei (%) (Fibroblast; [4]): 71% and 63%
- Population Hoechst High Intensity Objects (%) (Fibroblast; [4]): 0%
- Population Membrane Permeable-Phenotype (%) (Fibroblast; [4]): 3% and 4%
- Population Mitochondria Different-Phenotype (%) (Fibroblast; [4]): 0%
- Population Mitotic Cells (%) (Fibroblast; [4]): 45% and 51%
- Population Normal (%) (Fibroblast; [4]): 100% and 99%
- Population Pyknosed Nuclei (%) (Fibroblast; [4]): 14% and 21%
- Population Tubulin-Different-Phenotype (%) (Fibroblast; [4]): 8% and 14%
- Total Cell Count (Fibroblast; [4]): 161 and 215
- Population Apoptotic (%) (Fibroblast; [5]): 42% and 34%
- Population Fragmented Nuclei (%) (Fibroblast; [5]): 12% and 15%
- Population Healthy Nuclei (%) (Fibroblast; [5]): 61% and 63%
- Population Hoechst High Intensity Objects (%) (Fibroblast; [5]): 0%
- Population Membrane Permeable-Phenotype (%) (Fibroblast; [5]): 8% and 7%
- Population Mitochondria Different-Phenotype (%) (Fibroblast; [5]): 1% and 0%
- Population Mitotic Cells (%) (Fibroblast; [5]): 57% and 65%
- Population Normal (%) (Fibroblast; [5]): 100%
- Population Pyknosed Nuclei (%) (Fibroblast; [5]): 25% and 21%
- Population Tubulin-Different-Phenotype (%) (Fibroblast; [5]): 36% and 23%
- Total Cell Count (Fibroblast; [5]): 164 and 244
- Population Apoptotic (%) (Fibroblast; [6]): 50% and 65%
- Population Fragmented Nuclei (%) (Fibroblast; [6]): 12% and 16%
- Population Healthy Nuclei (%) (Fibroblast; [6]): 67% and 62%
- Population Hoechst High Intensity Objects (%) (Fibroblast; [6]): 0%
- Population Membrane Permeable-Phenotype (%) (Fibroblast; [6]): 6% and 7%
- Population Mitochondria Different-Phenotype (%) (Fibroblast; [6]): 0% and 3%
- Population Mitotic Cells (%) (Fibroblast; [6]): 50% and 34%
- Population Normal (%) (Fibroblast; [6]): 99% and 100%
- Population Pyknosed Nuclei (%) (Fibroblast; [6]): 19% and 20%
- Population Tubulin-Different-Phenotype (%) (Fibroblast; [6]): 13% and 16%
- Total Cell Count (Fibroblast; [6]): 157 and 207
- Population Apoptotic (%) (Fibroblast; [1]): 53% and 68%
- Population Fragmented Nuclei (%) (Fibroblast; [1]): 17% and 15%
- Population Healthy Nuclei (%) (Fibroblast; [1]): 63% and 69%
- Population Hoechst High Intensity Objects (%) (Fibroblast; [1]): 0%
- Population Membrane Permeable-Phenotype (%) (Fibroblast; [1]): 10% and 6%
- Population Mitochondria Different-Phenotype (%) (Fibroblast; [1]): 4% and 3%
- Population Mitotic Cells (%) (Fibroblast; [1]): 46% and 31%
- Population Normal (%) (Fibroblast; [1]): 100%
- Population Pyknosed Nuclei (%) (Fibroblast; [1]): 19% and 15%
- Population Tubulin-Different-Phenotype (%) (Fibroblast; [1]): 36% and 23%
- Total Cell Count (Fibroblast; [1]): 163 and 231
- Population Apoptotic (%) (Fibroblast; [2]): 66% and 76%
- Population Fragmented Nuclei (%) (Fibroblast; [2]): 11% and 18%
- Population Healthy Nuclei (%) (Fibroblast; [2]): 72% and 69%
- Population Hoechst High Intensity Objects (%) (Fibroblast; [2]): 0%
- Population Membrane Permeable-Phenotype (%) (Fibroblast; [2]): 5% and 4%
- Population Mitochondria Different-Phenotype (%) (Fibroblast; [2]): 1%
- Population Mitotic Cells (%) (Fibroblast; [2]): 33% and 24%
- Population Normal (%) (Fibroblast; [2]): 100%
- Population Pyknosed Nuclei (%) (Fibroblast; [2]): 15% and 12%
- Population Tubulin-Different-Phenotype (%) (Fibroblast; [2]): 10% and 7%
- Total Cell Count (Fibroblast; [2]): 154 and 204
- Population Apoptotic (%) (Fibroblast; [3]): 64% and 55%
- Population Fragmented Nuclei (%) (Fibroblast; [3]): 19% and 16%
- Population Healthy Nuclei (%) (Fibroblast; [3]): 71%
- Population Hoechst High Intensity Objects (%) (Fibroblast; [3]): 0%
- Population Membrane Permeable-Phenotype (%) (Fibroblast; [3]): 9% and 4%
- Population Mitochondria Different-Phenotype (%) (Fibroblast; [3]): 0% and 1%
- Population Mitotic Cells (%) (Fibroblast; [3]): 35% and 44%
- Population Normal (%) (Fibroblast; [3]): 100%
- Population Pyknosed Nuclei (%) (Fibroblast; [3]): 8% and 12%
- Population Tubulin-Different-Phenotype (%) (Fibroblast; [3]): 17% and 9%
- Total Cell Count (Fibroblast; [3]): 156 and 218
